# Bioassay records as filed in PubChem.
# pPAFAH FP inh – inhibitors of human plasma PAF acetylhydrolase (pPAFAH); Q13093; recombinant pPAFAH, FP-rhodamine probe fluorescence polarization; inhibition, % at 3.39 µM; 330,000 tested, 1.5% active; AID 463082;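 active = inhibition above the mean inhibition across the screen plus 3 SD, cut at about 25% in these data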;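 note: inhibitors block binding of the rhodamine activity-based probe so polarization drops; 0% = enzyme with DMSO and 100% = wells lacking pPAFAH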
# Target sequence (Q13093 whole entry, looked up): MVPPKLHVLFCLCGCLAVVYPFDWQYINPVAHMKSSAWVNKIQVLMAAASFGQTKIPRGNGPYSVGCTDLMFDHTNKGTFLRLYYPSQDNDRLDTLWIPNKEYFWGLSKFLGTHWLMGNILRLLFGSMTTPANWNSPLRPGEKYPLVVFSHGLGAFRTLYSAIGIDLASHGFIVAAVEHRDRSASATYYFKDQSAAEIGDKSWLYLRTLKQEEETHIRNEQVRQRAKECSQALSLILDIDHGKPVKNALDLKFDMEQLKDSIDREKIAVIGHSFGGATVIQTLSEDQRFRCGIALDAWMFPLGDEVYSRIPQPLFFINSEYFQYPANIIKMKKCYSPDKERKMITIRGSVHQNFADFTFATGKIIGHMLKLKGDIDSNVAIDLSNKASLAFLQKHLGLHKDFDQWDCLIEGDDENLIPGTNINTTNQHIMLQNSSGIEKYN
# HTRA1 inh – blocks human HTRA1 serine peptidase; recombinant HTRA1, FP-rhodamine activity-based probe, fluorescence polarization; inhibition, % at 5.96 µM; AID 504803; 340,000 tested, 0.5% active; Q92743; in the data active = inhibition above about 36%;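 note: 0% = enzyme with DMSO and 100% = wells lacking enzyme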
# TCR-CD3 inh – human TCR-CD3 binding inhibition. TAMRA-labeled TCR probe fluorescence, biochemical. inhibition, % at 9.4 µM. 360,000 tested, 0.37% active; in the data active = inhibition above about 19%;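 note: recombinant mutant TCR 2C K166C tagged with TAMRA read by polarization; 0% = receptor in buffer alone and 100% = receptor with positive control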
# ABHD4 inh – inhibits mouse alpha/beta hydrolase domain 4 | purified mABHD4, FP-Rh probe fluorescence polarization | 370,000 tested, 0.54% active | inhibition, % at 8.92 µM;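 active = inhibition exceeding the mean over every tested compound plus 3 SD, cut at about 30% in these data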;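 note: 0% = plate median of compound wells and 100% = S159A mutant with DMSO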
#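 Assay system: Wild-type mouse ABHD4 protein | Medium: HEPES pH 7.0 buffer, 150 mM NaCl, 0.01% Pluronic F-127 | Incubation: Enzyme–compound pre-incubation 45 min, then probe 60 min, both 25 °C | Technique: Fluorescence polarization with parallel and perpendicular emission, 525/598 nm | Evaluation: % inhibition of FP-Rh probe binding versus controls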
# SIAE inh – blocks human sialic acid acetylesterase | SIAE FP-Rh probe binding, fluorescence polarization | inhibition, % at 9.66 µM | 370,000 tested, 0.69% active;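 active = inhibition above a cutoff: mean of compounds within the control limits plus 3 SD of those, cut at about 17% in these data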;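 note: 0% = plate median of compound wells and 100% = probe without SIAE protein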
# * marks the source's active call; other numbers are inactive results; / = no result shown. Sampled rows, rich in hits. Any-hit rate of the full collection: about 2.3%.
SMILES,pPAFAH FP inh,HTRA1 inh,TCR-CD3 inh,ABHD4 inh,SIAE inh
COc1cccc(C(=O)OCC(=O)Nc2ccc3c(c2)OCCO3)c1,28*,3,-4,1,0
COc1ccc(S(=O)(=O)Nc2cc(SCC(=O)O)c(O)c3ccccc23)cc1,22,34,5,49*,16
Cc1nnc(NS(=O)(=O)c2ccc(N)cc2)s1,1,2,-10,-5,1
Nc1[nH]nc2ncc3cc4ccccc4nc3c12,30*,13,5,3,7
Nc1c(C(=O)c2ccccc2)sc2snc(SCC(=O)c3ccccc3)c12,27*,14,-2,15,0
Nc1cccc(-c2nc3ccc(C(=O)c4ccccc4)cc3[nH]2)c1,11,-11,-5,13,-5
C=CCN(c1ccccc1)S(=O)(=O)c1cccc(C(=O)Nc2nnc(SCC)s2)c1,34*,-3,1,-14,-5
COc1cccc(CNC(=O)[C@@H]2CCCN2C(=O)[C@H]2CCCCN2C(=O)c2ccccc2)c1,/,/,3,-2,-7
COC(=O)[C@@H](N[C@H](/C=C/c1ccccc1)[C@@H](O)Cc1ccccc1)c1ccccc1,/,/,-4,-11,4
Cc1cccc(Nc2nnc(SC/C(O)=C(\C#N)c3nc4ccccc4[nH]3)s2)c1C,28*,16,-2,-2,-1
CCOc1ccc(CCNC(=O)CCS(=O)(=O)c2ccc(OC)cc2)cc1OCC,34*,6,-1,-3,-6
COc1cccc(CNCCO)c1OCc1ccc(Cl)cc1,3,0,-4,5,2
CCCCOCCCNC(=O)C[C@@H]1C(=O)N(Cc2ccc(OC)cc2)C2=CCN(C(=O)OC(C)(C)C)C[C@]21C(=O)OCC,/,/,/,7,7
Cc1cc(OCC(=O)Nc2ccc(N3CCCC3)cc2)cc(C)c1Cl,26*,32,5,-6,-10
O=C(Cn1ccccc1=O)NCc1ccc(F)cc1,33*,0,-4,0,9
Cc1cc2n(n1)C(c1ccc(N(C)C)cc1)Nc1ccccc1-2 (stereo not drawn),26*,-9,-1,5,10
CC(C)NC(=O)Cn1c(-c2cncs2)nc2ccccc21,/,/,/,-3,-3
Nc1ccc(N)c(C(=O)O)c1,34*,54*,/,/,/
COc1ccc(/C=C2\Oc3cc(OC(=O)N4CCOCC4)ccc3C2=O)cc1,27*,7,-4,7,5
Cc1ccc(NS(=O)(=O)c2ccc(C(=O)NCCN3CCOCC3)cc2)cc1,25*,5,1,-5,1
CC(C)CN1C(=O)C[C@]2(C(=O)N(C)c3ccc(NS(=O)(=O)c4ccc(F)cc4)cc32)C1c1ccccc1 (stereo partly drawn),/,/,/,1,3
O=C(NCc1ccccc1)[C@@H]1CCCN1C(=O)[C@H]1CCCN1C(=O)c1cccc2ccccc12,/,/,9,-1,5
O=C(CCCCCBr)N1CCC(CC2CC(c3cccc(Br)c3)=NO2)(C(=O)NCC2CCCCC2)CC1 (stereo not drawn),25*,-15,-2,-5,-8
Cc1cc(Oc2ncccc2[N+](=O)[O-])c2cc(Cl)ccc2n1,26*,-5,-10,-7,1
COc1ccc(NC(=O)C2CCC2)cc1S(=O)(=O)Nc1cc(C)ccc1Br,29*,-30,4,-9,-16
SMILES,pPAFAH FP inh,HTRA1 inh,TCR-CD3 inh,ABHD4 inh,SIAE inh
O=C(O)C1=C[C@H](c2csc3ccccc23)C[C@H](OCc2ccc(CO)cc2)O1,6,-3,-5,4,4
N#CC(=C=[N-])C1=C(C#N)C(c2ccccc2F)C([n+]2ccccc2)C(O)(C2CC2)N1 (stereo not drawn),30*,-2,0,16,2
FC(F)(F)c1cccc(NC(=S)NNC(=S)NCc2ccccc2)c1,48*,19,0,11,7
N#Cc1ccc(-c2ccco2)nc1SCC(=O)c1ccc(Cl)cc1,39*,-6,7,19,2
N#C/C(=C\c1cccnc1)C(=O)Nc1ccccc1[N+](=O)[O-],26*,3,-1,16,-6
CC1CCCN(CC(=O)Nc2ccc(S(=O)(=O)NC3CCCCC3)cc2)C1 (stereo not drawn),28*,-15,6,0,-2
Cc1cc(C(=O)N/N=C/c2ccc([N+](=O)[O-])s2)n[nH]1,1,7,-6,9,2
